Source: PubChem (The Scripps Research Institute Molecular Screening Center)
CHO-K1 Ca PAM – nonselective activator or artifact in parental CHO-K1 calcium assay; ATP EC20, Fluo-8 calcium fluorescence; 0% at ATP EC20, 100% at ATP max; activation, % at 3 µM; 0.02% of 360,000 active; AID 602247;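 active = activation above the run cutoff, the mean activation of all test compounds plus 3 SD, cut at about 40% in these data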;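 note: peak over basal fluorescence ratio in a 140 s read after ATP addition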
M1 ag parental – nonselective activator or artifact in parental CHO-K1 cells. Fluo-8 calcium fluorescence; scaled to maximal ATP response, vehicle zero. 0.48% of 360,000 active. AID 602248. activation, % at 3 µM; in the data active = activation above about 15%;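 note: untransfected CHO-K1 host cells lacking M1 receptor as counterscreen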
CHO parental Ca – counter-screen: ATP calcium response change in parental CHO cells; parental CHO-K1, ATP-induced calcium, Fluo-8 fluorescence; inhibition, % at 5.6 µM; 0.63% of 330,000 active;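 active = inhibition above that plate's mean sample inhibition plus 3 SD, cut at about 26% in these data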
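Material – parental CHO cells · Reagent – ATP stimulus · Compound – single nominal dose of 5.6 µM per compound · Detection – Fluo-8 fluorescence · Read-out basis – percent inhibition of calcium signal · Controls – ATP-challenged DMSO wells low, unchallenged DMSO wells high · Repeats – no replicates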
CHO-K1 Ca antag – M1 antagonist counterscreen hit in parental CHO-K1 cells; 0.6% of 360,000 active; inhibition, % at 3 µM; AID 602250; ATP-induced calcium, Fluo-8 fluorescence;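 active = inhibition above a per-plate cutoff, the plate's mean sample inhibition plus 3 SD, cut at about 24% in these data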
OX1R antag-1 – OX1R (human) antagonism; inhibition, % at 6.6 µM; OX1R-expressing cells, FRET antagonist read-out; AID 485270; 1.8% of 330,000 active; O43613; in the data active = inhibition mostly above about 38%, no sharp cut-off; inactive = mostly below about 40%
Target sequence (O43613 whole entry, looked up): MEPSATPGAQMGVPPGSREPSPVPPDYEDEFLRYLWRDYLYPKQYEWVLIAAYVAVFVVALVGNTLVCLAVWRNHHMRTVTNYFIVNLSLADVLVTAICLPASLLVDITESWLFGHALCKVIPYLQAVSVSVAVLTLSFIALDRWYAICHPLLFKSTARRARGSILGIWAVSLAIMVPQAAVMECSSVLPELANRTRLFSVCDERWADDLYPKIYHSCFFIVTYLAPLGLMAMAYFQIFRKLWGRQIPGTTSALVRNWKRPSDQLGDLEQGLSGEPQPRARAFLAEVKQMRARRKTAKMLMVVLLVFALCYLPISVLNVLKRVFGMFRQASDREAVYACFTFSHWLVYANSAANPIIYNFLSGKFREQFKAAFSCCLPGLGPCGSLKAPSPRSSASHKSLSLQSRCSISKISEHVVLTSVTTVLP
OX1R antag-2 – antagonists of human orexin 1 receptor. CHO/OX1R cells, Fluo-8 calcium fluorescence, orexin A. O43613. 0.43% of 330,000 active. inhibition, % at 5 µM;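 active = inhibition above its plate's threshold, mean inhibition of all tested compounds on the plate plus 3 SD, cut at about 37% in these data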
Hits are given with their value; 0 = inactive; - = no result given. Sampled rows, rich in hits. Any-hit rate of the full collection: about 2.9%.

SMILES	CHO-K1 Ca PAM	M1 ag parental	CHO parental Ca	CHO-K1 Ca antag	OX1R antag-1	OX1R antag-2
Cc1ccccc1C(=O)Nc1cccc(-c2cn3ccccc3n2)c1	0	0	0	0	72.5	0
O=[N+]([O-])c1ccc(C2=NN(CCO)C(=Nc3ccc(OC(F)(F)F)cc3)SC2)cc1	0	0	0	0	0	0
CC(C)(C)OC(=O)CNC(=O)c1nc[nH]c1C(=O)NCc1ccc(CNC(=O)OC(C)(C)C)cc1	0	0	0	0	0	0
Cn1c(CNC(=O)c2ccc(F)cc2)cc2ccccc21	0	0	0	0	0	0
COc1ccc(-c2oc3c(c2C(=O)OCCO)C(OCCCO)CCC3)cc1 (centres undefined)	0	0	-	0	-	-
CCCCN(C(=O)c1cccc(S(=O)(=O)N2CC(C)OC(C)C2)c1)c1c(N)n(CC(C)C)c(=O)[nH]c1=O (centres undefined)	0	0	0	0	0	0
CCC(C)NC(=O)c1cn(CC)c2ccc(S(=O)(=O)N3CCCCCC3)cc2c1=O (centres undefined)	0	0	0	0	0	0
O=C(NC1CC1)C1CCN(c2ncnc3c2sc2cccc(F)c23)CC1	0	0	0	0	68	0
N#Cc1ccsc1NC(=O)c1ccc(Cl)c([N+](=O)[O-])c1	0	19	46	0	88	0
Cc1ccccc1-n1c2nc(=O)n(C)c(=O)c-2cc2ccccc21	0	0	0	0	65	0
COc1ccc(Br)c(C(=O)Nc2cccc(Cl)c2Cl)c1	0	0	0	31	0	0
Cc1ccsc1/C=N/NC(=O)c1nnn(-c2nonc2N)c1-c1ccc2c(c1)OCO2	0	0	0	0	0	0
O=c1c2ccccc2nc(/C=C/c2ccc([N+](=O)[O-])cc2)n1CCCO	0	0	0	0	0	0
O=CNCCCc1nc2ccccc2n1Cc1ccccc1	0	0	0	36	0	0
CN(C)CCN1CCN(C2CN(C3CCCCC3)S(=O)(=O)C2)CC1 (centres undefined)	0	0	-	0	-	-
O=C1N[C@H]2CC=C[C@H]2Nc2ccccc21	0	0	0	0	0	0
COCC(=O)N1C[C@H]2CON(C)[C@H]2C[C@H]1c1ccc(N2CCCCC2)cc1	0	0	-	0	-	-
Cc1ccc(NC(=O)c2c(C(F)(F)F)nn(C)c2SCc2ccc(Cl)cc2)cc1C	0	0	0	0	0	0
COc1ccc(CNC(=O)Cn2cc([N+](=O)[O-])cn2)cc1	0	0	0	57	0	0
CCOC(=O)CN1C(=N)N(c2nc(NC(C)C)nc(NC(C)C)n2)CC1=O	0	0	0	31	0	0
Cc1cccc(NC(=S)/N=C(\N)Nc2nc(C)c3ccccc3n2)c1	0	0	0	0	76	0
O=C(Nc1ccccn1)C(c1ccccc1)c1ccccc1	0	0	-	0	-	-
CC1(C)CC(=O)C(=Cc2cn(-c3ccccc3)nc2-c2ccccc2)C(=O)C1	0	0	0	0	0	0
COc1cccc(C(=O)Nc2cc(C)c3c(=O)oc4ccccc4c3n2)c1	0	0	0	0	45	0
N#Cc1c(-c2ccc([N+](=O)[O-])cc2)nc2n(c1=O)CCS2	0	0	0	0	65	0
SMILES	CHO-K1 Ca PAM	M1 ag parental	CHO parental Ca	CHO-K1 Ca antag	OX1R antag-1	OX1R antag-2
Cc1ccc(S(=O)(=O)NCC(=O)OC(C)C(=O)NC2CCCCC2C)cc1C (centres undefined)	0	0	-	0	-	-
CC1CCCC(C)N1C(=O)COC(=O)CNC(=O)c1sc2ccccc2c1Cl (centres undefined)	0	19	0	0	0	0
CCOC(=O)C1CCCN(C(=O)c2cccc(S(=O)(=O)N3CCCC3)c2)C1 (centres undefined)	0	0	0	0	0	0
O=S(=O)(C=C(c1ccccc1)c1ccccc1)c1ccccc1	0	0	48	0	0	43
O=C1/C(=C\c2ccc(O)cc2)SC(=S)N1c1cccnc1	0	17	58	0	0	0
O=C(CN1C(=O)S/C(=C/c2ccccn2)C1=O)N1CCOCC1	0	0	0	0	55	0
CCN(CC(=O)NCc1ccncc1)S(=O)(=O)c1ccc(OC)cc1	0	0	0	0	0	0
O=c1c2ccccc2nc2ccccn12	0	0	0	0	0	0
O=C(Nc1nc2ccccc2s1)c1cc(-c2ccccc2)nn1-c1ccccc1	0	0	42	0	0	0
CCOC(=O)C1=C(COC(=O)c2ccc([N+](=O)[O-])s2)NC(=O)NC1C (centres undefined)	0	0	0	0	37	0
COc1ccc(OC)c(/C=N/NC(=O)c2cc3c(OC)c(OC)ccc3[nH]2)c1	0	0	0	0	0	0
Cc1cc(Br)ccc1NC(=O)CN1C(=O)C2C3CC(c4ccccc4)C(C3)C2C1=O (centres undefined)	0	0	30.8	0	0	0
CCn1ccnc1CN1CCc2c([nH]c3ccccc23)C1CC(C)C (centres undefined)	0	0	0	0	0	0
Cc1ccc(NC(=O)c2cccnc2C(=O)O)nc1	0	0	0	0	0	0
Cc1ccsc1/C=N/NC(=O)c1nnn(-c2nonc2N)c1CN(C)c1ccccc1	0	0	0	0	50	0
COc1ccc(C(=O)NCC(c2ccco2)N2CCc3ccccc32)c(OC)c1 (centres undefined)	48	0	0	0	0	0
Cc1ccc(SCCNC(=O)c2ccc(C)c(S(=O)(=O)Nc3ccccc3C)c2)cc1	0	0	0	0	48	0
O=C(COC(=O)c1ccc(F)cc1F)NC1CC1	0	0	0	30	0	0
CS(=O)(=O)N1CCC(C(=O)N2CCN(c3ccccc3F)CC2)CC1	0	17	0	0	0	0
Cc1cc(O)c(C=Nc2ccc(N3CCOCC3)cc2)c(C)c1Cl	0	0	0	0	0	0
O=C1c2cccc3cccc(c23)C(=O)N1c1nncs1	0	0	0	0	75	0
CCCNC(=O)/C(C#N)=C1\N=C(NC(=O)c2cccs2)c2ccccc21	0	0	0	0	0	0
O=C(CCl)NC(Cc1ccccc1)C(=O)OCC(=O)c1ccc(-c2ccccc2)cc1 (centres undefined)	0	0	-	0	-	-
Cc1ccc(S(=O)(=O)NCCC(=O)NCC(c2cccs2)N2CCOCC2)cc1 (centres undefined)	0	0	0	0	0	0
NC(=O)c1cc2ccc(O)cc2oc1=NCc1ccccc1	0	0	0	0	0	0
SMILES	CHO-K1 Ca PAM	M1 ag parental	CHO parental Ca	CHO-K1 Ca antag	OX1R antag-1	OX1R antag-2
COCc1cc(C)nc2sc3c(=O)n(Cc4ccco4)nnc3c12	0	0	-	26	-	-
CNc1ccccc1C(C)(C)c1cc(-c2cccc(OC)c2)no1	0	0	41	0	0	0
Cn1ncc(Br)c1C(=O)N/N=C/c1cccc(OC2CSC2)c1	0	0	0	0	0	0
CC(=O)NC(c1ccc(F)c(F)c1)c1nc(-c2cccc(F)c2)cs1 (centres undefined)	0	0	-	0	-	-
COC(=O)c1c(C)nc2nonc2c1N	0	0	0	0	65	0
Cc1sc2ncnc(NCc3ccco3)c2c1C	0	0	0	0	0	0
COc1cccc(Nc2nn3c(=O)c4ccccc4nc3s2)c1	0	0	0	0	39	0
